We go through 14 compounds from ChEMBL document CHEMBL1130149, “Medetomidine analogs as alpha 2-adrenergic ligands. 3. Synthesis and biological evaluation of a new series of medetomidine analogs and their potential binding interactions with alpha 2-adrenoceptors involving a "methyl pocket"” (J Med Chem, 1997).

Assay [1] concerns the target T1, Adrenergic receptor alpha-2 (Rattus norvegicus, UniProt P22086+P19328+P22909).
T1 sequence (P22086 whole entry): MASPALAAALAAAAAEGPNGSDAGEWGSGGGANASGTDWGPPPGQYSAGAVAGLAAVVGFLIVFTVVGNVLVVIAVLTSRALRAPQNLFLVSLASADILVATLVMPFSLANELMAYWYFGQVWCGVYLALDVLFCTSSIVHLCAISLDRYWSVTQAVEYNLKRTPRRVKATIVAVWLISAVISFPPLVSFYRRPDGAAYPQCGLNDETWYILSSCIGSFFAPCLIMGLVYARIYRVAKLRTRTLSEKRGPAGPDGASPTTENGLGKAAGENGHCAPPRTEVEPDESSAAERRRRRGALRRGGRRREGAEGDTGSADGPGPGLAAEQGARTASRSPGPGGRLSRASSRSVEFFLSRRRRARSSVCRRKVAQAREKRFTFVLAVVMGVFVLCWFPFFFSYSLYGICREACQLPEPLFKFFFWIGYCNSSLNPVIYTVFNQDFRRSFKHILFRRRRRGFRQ
T1 sequence (P19328 whole entry): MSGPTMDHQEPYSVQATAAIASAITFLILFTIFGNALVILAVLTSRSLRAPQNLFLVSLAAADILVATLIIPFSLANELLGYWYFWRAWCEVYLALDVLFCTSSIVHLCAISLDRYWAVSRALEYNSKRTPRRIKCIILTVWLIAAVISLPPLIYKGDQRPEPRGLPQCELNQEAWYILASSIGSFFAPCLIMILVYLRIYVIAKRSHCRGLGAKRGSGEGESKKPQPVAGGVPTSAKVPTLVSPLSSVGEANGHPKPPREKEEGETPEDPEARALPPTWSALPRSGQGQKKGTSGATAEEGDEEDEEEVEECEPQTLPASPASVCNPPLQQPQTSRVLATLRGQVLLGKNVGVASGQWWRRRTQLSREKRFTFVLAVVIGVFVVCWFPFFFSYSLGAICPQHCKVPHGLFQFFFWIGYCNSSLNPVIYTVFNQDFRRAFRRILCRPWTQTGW
T1 sequence (P22909 whole entry): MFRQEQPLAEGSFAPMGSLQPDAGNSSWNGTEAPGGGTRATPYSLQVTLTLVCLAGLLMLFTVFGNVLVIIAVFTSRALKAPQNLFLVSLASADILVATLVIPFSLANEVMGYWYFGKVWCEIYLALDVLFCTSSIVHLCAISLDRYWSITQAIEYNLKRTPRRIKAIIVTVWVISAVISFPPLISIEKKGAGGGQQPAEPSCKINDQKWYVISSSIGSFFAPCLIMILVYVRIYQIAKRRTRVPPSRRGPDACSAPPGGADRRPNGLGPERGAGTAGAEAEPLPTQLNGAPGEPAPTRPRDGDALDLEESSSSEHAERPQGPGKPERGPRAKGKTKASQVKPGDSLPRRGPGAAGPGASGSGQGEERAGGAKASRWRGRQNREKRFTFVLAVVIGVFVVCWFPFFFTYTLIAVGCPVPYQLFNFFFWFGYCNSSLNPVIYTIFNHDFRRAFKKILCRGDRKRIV
As to the kind of experiment: Displacement of [3H]rauwolscine from Alpha-2 adrenergic receptor of rat brain membranes. Format: cell membranes, Membrane. Put shortly: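 Rat brain membrane fractions incubated with 0.2 nM [3H]rauwolscine for α2 sites. Nonspecific binding defined with 10 μM phentolamine. IC50 (analog concentration reducing specific binding by 50%) converted to Ki by Ki = IC50(1 + [L]/Kd), where [L] is the radioligand concentration and Kd its equilibrium dissociation constant.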
In general terms: Loss of bound radioactivity is the signal in a displacement assay; it reports binding, not function.

Assay [2] addresses T2, Adrenergic receptor alpha-1 (Rattus norvegicus, UniProt P15823+P23944+P43140).
T2 sequence (P15823 whole entry): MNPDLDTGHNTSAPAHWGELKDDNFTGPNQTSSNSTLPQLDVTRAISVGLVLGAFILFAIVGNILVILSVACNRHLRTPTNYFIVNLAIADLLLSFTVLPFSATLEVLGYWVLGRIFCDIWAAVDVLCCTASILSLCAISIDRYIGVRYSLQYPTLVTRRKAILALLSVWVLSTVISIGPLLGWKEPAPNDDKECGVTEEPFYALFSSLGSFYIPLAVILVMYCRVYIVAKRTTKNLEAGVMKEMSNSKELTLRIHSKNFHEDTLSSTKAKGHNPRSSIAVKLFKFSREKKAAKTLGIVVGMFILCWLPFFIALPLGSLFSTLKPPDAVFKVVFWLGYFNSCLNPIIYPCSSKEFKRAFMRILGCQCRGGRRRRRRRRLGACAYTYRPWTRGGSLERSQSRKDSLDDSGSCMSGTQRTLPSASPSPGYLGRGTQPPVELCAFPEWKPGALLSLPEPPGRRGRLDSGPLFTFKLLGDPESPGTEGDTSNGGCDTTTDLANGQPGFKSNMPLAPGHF
T2 sequence (P23944 whole entry): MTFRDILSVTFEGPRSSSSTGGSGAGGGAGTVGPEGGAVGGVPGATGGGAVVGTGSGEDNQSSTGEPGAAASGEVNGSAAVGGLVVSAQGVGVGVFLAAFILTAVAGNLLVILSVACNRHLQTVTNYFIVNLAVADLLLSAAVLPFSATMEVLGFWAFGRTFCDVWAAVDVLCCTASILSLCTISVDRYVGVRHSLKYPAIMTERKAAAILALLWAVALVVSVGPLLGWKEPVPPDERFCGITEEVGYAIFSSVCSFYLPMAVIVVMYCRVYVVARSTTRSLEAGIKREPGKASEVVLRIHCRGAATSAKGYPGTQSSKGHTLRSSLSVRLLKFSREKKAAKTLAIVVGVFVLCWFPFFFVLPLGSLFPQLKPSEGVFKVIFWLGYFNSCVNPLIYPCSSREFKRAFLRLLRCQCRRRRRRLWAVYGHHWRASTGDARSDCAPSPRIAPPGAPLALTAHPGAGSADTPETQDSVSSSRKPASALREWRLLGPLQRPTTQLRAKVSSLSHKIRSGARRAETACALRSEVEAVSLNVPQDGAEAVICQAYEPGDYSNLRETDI
T2 sequence (P43140 whole entry): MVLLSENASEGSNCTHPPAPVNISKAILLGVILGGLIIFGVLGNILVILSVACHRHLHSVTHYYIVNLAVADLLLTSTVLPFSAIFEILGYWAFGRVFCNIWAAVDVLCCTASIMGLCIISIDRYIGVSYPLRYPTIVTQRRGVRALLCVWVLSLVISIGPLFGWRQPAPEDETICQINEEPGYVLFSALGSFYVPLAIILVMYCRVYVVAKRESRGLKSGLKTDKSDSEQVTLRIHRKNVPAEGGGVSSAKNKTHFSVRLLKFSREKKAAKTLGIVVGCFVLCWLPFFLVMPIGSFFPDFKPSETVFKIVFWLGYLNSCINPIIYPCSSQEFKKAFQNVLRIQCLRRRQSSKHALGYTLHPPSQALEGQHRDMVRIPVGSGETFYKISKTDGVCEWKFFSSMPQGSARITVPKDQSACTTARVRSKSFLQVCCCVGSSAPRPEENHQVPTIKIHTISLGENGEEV
As to the kind of experiment: Displacement of [3H]-prazosin from Alpha-1 adrenergic receptor of rat brain membranes. Type of assay: cell membranes, Membrane. Put shortly: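 Rat brain membrane fractions incubated with 0.1 nM [3H]prazosin for α1 sites. Nonspecific binding defined with 10 μM phentolamine. IC50 (analog concentration reducing specific binding by 50%) converted to Ki by Ki = IC50(1 + [L]/Kd), where [L] is the radioligand concentration and Kd its equilibrium dissociation constant.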

Assay [3] deals with Adrenergic receptor alpha (Rattus norvegicus) (UniProt P15823+P23944+P43140+P22086+P19328+P22909). In words: Relative affinity for Alpha 2 over Alpha 1 adrenergic receptors. Type of assay: protein assay.

Regarding `C1=C(c2c[nH]cn2)c2cccc(OCc3ccccc3)c2CC1`, the figures for the Ki in assay [1] and in assay [2] were 2670 nM and 8250 nM, respectively. The same compound registered a Selectivity in assay [3] of 3.09.

With `Cc1cccc(C(C)c2c[nH]cn2)c1C` (stereo not given), in assay [3], the Selectivity stood at 44.4.

As for `COc1ccc2c(c1)C(c1c[nH]cn1)CCC2` (stereo not given), the Ki in assay [1] came out at 201 nM; in assay [2], 1770 nM. The same compound returned a Selectivity in assay [3] of 8.81.

Turning to `COc1ccc2c(c1)C(c1c[nH]cn1)=CCC2`, the Ki was determined as 1570 nM in assay [1] and 14200 nM in assay [2]. This compound displayed a Selectivity in assay [3] of 9.03.

On to `Oc1cccc2c1CCCC2c1c[nH]cn1` (stereo not given), for which the results for the Ki in assay [1] and in assay [2] were 63 nM and 126 nM, respectively. For the same compound, in assay [3], the Selectivity came to 2.01.

As for `COc1ccc2c(c1)CCC=C2c1c[nH]cn1`, the Ki was 580 nM in assay [1] and 1630 nM in assay [2]. The Selectivity in assay [3] turned out to be 2.81.

Turning to `Cc1cccc2c1CCC=C2c1c[nH]cn1`, the figures for the Ki in assay [1] and in assay [2] were 31 nM and 992 nM, respectively. In assay [3], this compound registered a Selectivity of 32.

Consider `COc1ccc2c(c1)CCCC2c1c[nH]cn1` (stereo not given), for which the Ki in assay [1] was 169 nM; in assay [2], 198 nM. For the same compound, the Selectivity in assay [3] turned out to be 1.17.

For the compound `COc1cccc2c1CCCC2c1c[nH]cn1` (stereo not given), the Ki in assay [1] amounted to 98 nM; in assay [2], 243 nM. In assay [3], this compound registered a Selectivity of 2.48.

As for `Cc1cccc2c1CCC2c1c[nH]cn1` (stereo not given), the figures for the Ki in assay [1] and in assay [2] were 8.8 nM and 73 nM, respectively. Moreover, the Selectivity in assay [3] stood at 8.29.

In the case of `COc1cccc2c1CCC=C2c1c[nH]cn1`, the inhibitory constant (Ki) is on record as 1420 nM in assay [1] and 2970 nM in assay [2]. In assay [3], this compound came in with a Selectivity of 2.1.

With `Cc1cc(C)c2c(c1)C(c1c[nH]cn1)CCC2` (stereo not given), the figures for the Ki in assay [1] and in assay [2] were 103 nM and 131 nM, respectively. Moreover, in assay [3], the Selectivity turned out to be 1.27.

For `Cc1cc(C)c2c(c1)C(c1c[nH]cn1)=CCC2`, the Ki is given as 232 nM in assay [1] and 2960 nM in assay [2]. This compound also displayed a Selectivity in assay [3] of 12.8.

Regarding `Cc1cccc2c1CCCC2c1c[nH]cn1` (stereo not given), the Ki is 95 nM in assay [1] and 191 nM in assay [2]. The compound further displayed a Selectivity in assay [3] of 2.01.

What is called Ki is a dissociation constant, usually derived from enzyme kinetics or from competition with a known ligand.
